Source: PubChem BioAssay
NPY-Y1 PAM-ag: potentiators or agonists of human neuropeptide Y receptor Y1 | P25929 | NPY-Y1 expressing cells, potentiator/agonist activation | activation, % at 3.6 µM | hit rate 0.37% among 220,000; in the data active = activation above about 33%, passing the limit was not always enough;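 note: cells stimulated with NPY at EC10 then isoproterenol at EC100; 0% = low agonist plus stimulus and 100% = saturating agonist plus stimulus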
Target sequence (P25929 whole entry, looked up): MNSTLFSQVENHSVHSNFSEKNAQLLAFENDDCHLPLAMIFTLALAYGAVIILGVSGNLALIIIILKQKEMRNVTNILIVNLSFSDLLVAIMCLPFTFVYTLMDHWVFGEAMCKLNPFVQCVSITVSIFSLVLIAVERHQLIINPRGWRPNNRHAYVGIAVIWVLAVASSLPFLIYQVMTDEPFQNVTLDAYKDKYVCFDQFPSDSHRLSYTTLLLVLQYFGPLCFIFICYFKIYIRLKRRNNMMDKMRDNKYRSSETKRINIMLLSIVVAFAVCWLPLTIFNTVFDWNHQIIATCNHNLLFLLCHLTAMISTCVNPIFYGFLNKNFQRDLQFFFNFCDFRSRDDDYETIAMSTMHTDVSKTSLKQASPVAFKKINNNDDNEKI
EP2 antag: EP2 receptor (human) inhibition | P43116 | C6 glioma cells expressing human EP2, cAMP TR-FRET; cells stimulated with saturating PGE2 | inhibition, % at 25 µM | hit rate 0.52% among 260,000 | AID 1422;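 active = percent inhibition above 40 after rounding to a whole number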;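 note: rat C6 glioma host cells with rolipram phosphodiesterase inhibitor present; the protocol text gives 20 µM as final concentration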
EP2 mod: EP2 receptor (human) modulation. P43116. EP2-expressing cells, cAMP HTRF FRET, PGE2 co-stimulation. induction, % at 25 µM. hit rate 0.83% among 260,000. AID 940;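 active = compounds whose cAMP rise, as percent of the full-agonist control response, exceeds 60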;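 note: rat C6 glioma line stably carrying human EP2 under a CMV promoter; the protocol text gives 20 µM as final concentration; 100% = response of wells given 1 µM PGE2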
NPY-Y2 antag: NPY-Y2 (human) receptor antagonism. NPY-Y2 expressing cells, antagonist mode. inhibition, % at 2.7 µM. hit rate 0.99% among 140,000; in the data active = inhibition above about 17%;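 note: 0% = vehicle with agonist challenge and 100% = reference antagonist with challenge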
NPY2 pot ag: potentiators or agonists of human neuropeptide Y receptor Y2; AID 1359; hit rate 0.45% among 220,000; cells expressing NPY-Y2, potentiator/agonist read-out; activation, % at 3.6 µM; in the data active = activation above about 27%;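 note: cells stimulated with NPY near EC25 plus isoproterenol at EC100; 0% = vehicle plus submaximal agonist and 100% = vehicle plus saturating agonist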
NPY-Y1 antag: NPY-Y1 (human) receptor antagonism; P25929; HEK293-CNG Y1 cells, membrane potential fluorescence; NPY at EC95, then isoproterenol; inhibition, % at 3.6 µM; hit rate 1% among 200,000; AID 1040;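 active = inhibition above the campaign mean inhibition of all tested compounds plus 3 SD, cut at about 20% in these data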;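 note: 0% = DMSO wells given NPY plus isoproterenol and 100% = isoproterenol alone without NPY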
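Material: Y1- and CNG-channel-expressing HEK293 cells / Probe or stimulus: NPY 25 nM then isoproterenol 1 µM plus Ro 20-1724 25 µM / Doses: 3.6 µM single dose, DMSO 0.4% / Schedule: compound incubation 1 h at room temperature, readout 45 min post-stimulation / Signal: membrane potential fluorescence / Benchmarks: isoproterenol-only wells as full block versus NPY-plus-isoproterenol wells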
* marks the source's active call; other numbers are inactive results; . = no result shown; ! = a repeat was not active. Shown are actives, neighbours in structure and some others; about 2.8% of the full set was active somewhere.

SMILES | NPY-Y1 PAM-ag | EP2 antag | EP2 mod | NPY-Y2 antag | NPY2 pot ag | NPY-Y1 antag
C/C=C/Cn1c(SCc2ccc(Cl)cc2)nc2c1c(=O)[nH]c(=O)n2C | -90 | 7 | 63* | 4 | -75 | 17
O=C(NCCCN1CCCC1=O)c1ncoc1-c1ccc(F)cc1 | . | 6 | -32 | . | . | .
COC(=O)Cc1c[nH]c2ccc(OCC(O)CNC(C)C)cc12 (centres undefined) | 101* | 10 | 15 | 0 | 88* | -14
NCC(O)c1ccc(O)c(O)c1 (centres undefined) | . | 9 | 66* | . | . | .
Cc1csc(NC(=O)CSc2nnc(COc3c(C)cccc3C)n2C)n1 | . | 12 | -11 | . | . | .
CCN1/C(=C/c2ccc3cc(C)ccc3[n+]2C)Sc2ccc3sccc3c21 | -9 | 45* | -60 | . | 1 | 0
COc1ccc(/C=C/C(=O)NC(=S)Nc2ccc(S(=O)(=O)Nc3nccnc3OC)cc2)cc1 | -20 | 40* | -11 | -2 | 6 | 2
CCN1/C(=C/c2ccc3ccccc3[n+]2C)Sc2cc(C)ccc21 | . | 52* | -56 | . | . | .
CC1N(C)c2cc(NC(=O)c3ccco3)ccc2C1(C)C (centres undefined) | -26 | 9 | 6 | 13 | -15 | 8
O=c1[nH]c2ccccc2n1Cc1ccc(Cl)cc1 | 0 | 8 | 8 | 2 | 0 | 6
O=C(C1CC1)N1CCC[C@H]1Cn1nc(-c2ccc3c(c2)OCO3)ccc1=O | . | . | -12 | . | . | .
COc1ccccc1N(C(=O)c1snc(C(N)=O)c1N)C(C(=O)NCCC(C)C)c1ccco1 (centres undefined) | -33 | 13 | 43 | 9 | -14 | 9
CCCC(=O)Nc1ncnc2c1ncn2[C@@H]1O[C@@H]2COP(=O)(O)O[C@H]2[C@H]1OC(=O)CCC | -7 | 2 | 109* | 1 | -8 | 0
CCc1cc2cc3c(cc2nc1SCC(=O)Nc1cc(C)ccc1C)OCO3 | . | 20 | 60 | . | . | .
C=CCSc1nc2c(c(=O)n(C)c(=O)n2C)n1Cc1ccccc1Cl | . | 8 | 93* | . | . | .
Cc1cc2cc(C)c3nnc(SCC(=O)Nc4ccc(N(C)C)cc4)n3c2cc1C | . | 13 | 14 | . | . | .
CCC(c1nnnn1C1CCCCC1)N(CCCO)Cc1cc2cc(C)ccc2[nH]c1=O (centres undefined) | . | 10 | -9 | . | . | .
CC[N+](C)(C)CCN(Cc1ccc(Cl)cc1)c1ccccn1 | 4 | 9 | 3 | 3 | 4 | -4
Cc1[nH]nc2c1C(c1ccc(N(C)C)cc1)C1=C(CC(C)(C)CC1=O)N2 (centres undefined) | -2 | 7 | 7 | . | -22 | 20*
CC(=O)CSc1nnc2c3ccccc3nc(C(C)(C)C)n12 | 10 | 14 | 61* | . | -2 | -5
COc1ccc(C(NC(=O)c2c(F)c(F)c(F)c(F)c2F)c2ccccc2)cc1 (centres undefined) | 63* | 30 | -8 | 6 | 35* | -4
NC(=O)c1cccn1Cc1cccc(Cl)c1 | 95* | 6 | 8 | 1 | 33* | -1
COc1ccccc1C1(O)CCN(Cc2[nH]c3ccc(F)cc3c2C)CC1 | . | 5 | -84 | . | . | .
O=C(CN1CCOCC1)Nc1ccccc1C(=O)O | 4 | 126*! | -5 | 1 | 10 | -1
O=C1c2ccccc2-c2ccc(N(Cc3ccc(Br)cc3)Cc3ccc(Br)cc3)cc21 | . | 47* | 18 | . | . | .
SMILES | NPY-Y1 PAM-ag | EP2 antag | EP2 mod | NPY-Y2 antag | NPY2 pot ag | NPY-Y1 antag
CCOc1ccc2cc3c(N)c(C(=O)N4CCCCC4)sc3nc2c1 | . | 12 | -52 | . | . | .
CCOC(=O)c1cc2occc2n1Cc1ccc(F)cc1 | 9 | 13 | 85*! | 7 | 6 | 9
COc1ccc(C2=NN3C(C2)c2ccccc2OC32C(=O)Nc3ccccc32)cc1OC (centres undefined) | . | 5 | -8 | . | . | .
COc1ccc(NC(=O)CN2CCN(c3ccccc3C)CC2)cc1 | . | 9 | -77 | . | . | .
Cc1ccccc1-c1nc(P(=O)(c2ccccc2)c2ccccc2)c(N2CCOCC2)o1 | 15 | 9 | 67* | . | 19 | .
CCOC(=O)CSc1ccc2ccccc2n1 | -32 | 9 | 42 | . | -12 | 6
COCCNC(=O)c1cc(-c2ccc(Cl)cc2Cl)on1 | . | 9 | -54 | . | . | .
Cc1nc2sc3c(c2c(=O)n1/N=C/c1ccco1)CCCC3 | 104* | 9 | 26 | 0 | 103* | -14
CC1CC(=O)c2c(cc3c(-c4c(O)cc(O)c5c(O)c6c(cc45)OC(C)CC6=O)c(O)cc(O)c3c2O)O1 (centres undefined) | -3 | 77* | -17 | . | -19 | 3
CCCOc1ccc(Cn2c(C(C)O)nc3ccccc32)cc1 (centres undefined) | . | 10 | 1 | . | . | .
C=CCc1cccc2cc(C(=O)Nc3ccccc3C(=O)O)c(=O)oc12 | 28 | 6 | 20 | . | 45* | -3
Cc1cc2c(s1)c1cn[nH]c(=O)c1n2Cc1ccc(F)cc1 | . | . | -20 | . | . | .
COc1ccccc1N1CCN(C(c2ccc(F)cc2)c2nnnn2C(C)C)CC1 (centres undefined) | -13 | 8 | 11 | 18* | 4 | 24*
Cn1c(=O)c2c(nc(NCc3ccccc3)n2Cc2ccc(F)cc2)n(C)c1=O | -10 | 13 | 64* | 4 | -2 | 12
Cc1cc(C)n(C(=O)c2ccc(Cl)c(F)c2F)n1 | 5 | 7 | 33 | . | 0 | 5
COc1ccc(/C=C/C(=O)NC(=S)Nc2ccc(S(=O)(=O)Nc3nc(C)cc(C)n3)cc2)cc1 | . | 26 | -119 | . | . | .
Cc1cc(C)cc(-n2nnnc2SCC(=O)NCc2ccco2)c1 | . | 15 | -20 | . | . | .
COc1ccc(COCC(O)CN2CCOCC2)cc1OC (centres undefined) | 54* | 20 | 6 | -1 | 79* | -12
CC(/C=N/NC(=O)NC1CCCCC1)=C\c1ccccc1 | 0 | 4 | -14 | . | -10 | 13
COc1cccc(OC)c1C(=O)N1CCN(c2ccccc2F)CC1 | . | 9 | -19 | . | . | .
CCn1c(COc2ccccc2C)nnc1SCC(=O)NCc1ccco1 | . | 9 | -2 | . | . | .
COc1ccc(-c2nnc(SCC(=O)Nc3ccccc3OC)n2C)cc1 | . | 26 | -43 | . | . | .
CCc1ccc(-n2c(SCC(=O)N3CCCC3)nnc2-c2ccccn2)cc1 | . | 5 | -30 | . | . | .
CCCn1c(=N)n(CC(O)COc2cccc(C)c2)c2ccccc21 (centres undefined) | -25 | 13 | -42 | 42* | -33 | 26*
Cc1ccc(S(=O)(=O)N2CCC(C(=O)Nc3nnc(-c4ccco4)s3)CC2)cc1 | 44* | 46*! | -3 | 0 | 52* | -8
CCOC(=O)C(=CNc1cc(C)ccc1-n1cccc1)C(=O)OCC | 22 | 4 | 65* | . | 0 | .
COc1cc(/C=C2\SC(=Nc3ccc(O)cc3)NC2=O)cc(OC)c1O | 9 | 7 | -27 | . | -2 | 8
O=C(Cc1ccccc1)NNC(=O)Nc1cccc(Cl)c1 | 11 | 11 | 14 | 7 | 4 | -2
